Experimental data from ChEMBL document CHEMBL1126252, “cis-bis(pyridine)platinum(II) organoamides with unexpected growth inhibition properties and antitumor activity” (1992).

Legend:
HT-29 [1] = test: Compound was evaluated in vitro for its inhibitory activity againstHT-29 and BE human colon carcinoma cell line using MTT assay; assay type: functional, cell-based
In short: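 HT-29 and BE colon cells were pre-grown 12 h in EMEM with 1% glutamine and 15% FCS, then exposed to drug or vehicle for 2 days. Cells were released with pronase and growth was read by MTT tetrazolium reduction. ID50 (μM) was taken from the percentage growth versus dose curve.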

L1210 [2] = test: Compound was evaluated in vitro for its inhibitory activity against L1210 leukemia cell line using Coulter counter assay; assay type: functional; details: Mus musculus
In short: (§1)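 Log-phase murine L1210 or cisplatin-resistant L1210/DDP cells, drug in ethanol, ethanol/DMSO or DMF (final solvent ≤1.0%) with vehicle-only controls. Exposure was continuous for 48 h, or 2 h followed by 46 h growth. Cells were counted on a Coulter counter. ID50 (μM) was read from the percentage growth versus dose curve; single determinations, ranges, or mean ± range of 2–4.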

L1210 [3] = test: Compound was evaluated in vitro for its inhibitory activity against L1210 leukemia cell line using […]; assay type: functional, cell-based; details: Mus musculus
In short: (§2)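 L1210 or L1210/DDP cells were dosed as for counting (48 h continuous, or 2-h pulse then 46 h), with vehicle controls. Growth was read by mitochondrial reduction of tetrazolium (MTT), modified Mosmann method. ID50 (μM) was taken from the percentage growth versus dose curve; single determinations, ranges, or mean ± range of 2–4.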

HT-29 [4] = test: Compound was evaluated in vitro for its inhibitory activity againstHT-29 and BE human colon carcinoma cell line using Coulter counter assay; assay type: functional, cell-based
In short: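 HT-29 and BE human colon cells were grown 12 h in EMEM with 1% glutamine and 15% fetal calf serum. Drug or solvent was added (final solvent ≤1.0%) for a further 2 days. Cells were released with pronase and Coulter counted. ID50 (μM) was taken from the percentage growth versus dose curve, with vehicle controls.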

L1210 [5] = test: Compound was evaluated in vitro for its inhibitory activity against L1210/DDP leukemia cell line using MTT assay; assay type: functional, cell-based; details: Mus musculus; in short: as §2
P388/DDP [6] = test: Mean survival time of treated animals compared with those of control animals expressed as percentage T/C was determined against murine leukemia P388/DDP (cisplatin resistant) implanted mouse at the dose of 113 umol/kg; assay type: functional
In short: (§3)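 Groups of six BDF1 mice were injected ip on day 0 with 10^6 P388, 5 × 10^6 P388/DDP or 10^5 L1210 cells. Pt compounds in 1% Tween-20/saline (1:9) were given ip on days 1, 5 and 9 at five doses spanning a 16-fold range. Controls were untreated or vehicle-only. Mice were observed 30–60 days; %T/C is treated versus control mean survival time.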

P388 [7] = test: Mean survival time of treated animals compared with those of control animals was determined against murine leukemia P388 implanted mouse at the dose of 113 umol/kg; assay type: functional; in short: as §3
L1210 [8] = test: Compound was evaluated in vitro for its inhibitory activity against L1210/DDP leukemia cell line using Coulter counter assay; assay type: functional, cell-based; details: Mus musculus; in short: as §1
L1210 [9] = test: Mean survival time of treated animals compared with those of control animals expressed as percentage T/C was determined against murine leukemia L1210 implanted mouse at the dose of 113 umol/kg; assay type: functional; in short: as §3
P388 [10] = test: Mean survival time of treated animals compared with those of control animals expressed as percentage. T/C was determined against murine leukemia P388 implanted mouse at the dose of 20 umol/kg; assay type: functional; in short: as §3
P388/DDP [11] = test: Mean survival time of treated animals compared with those of control animals expressed as percentage T/C was determined against murine leukemia P388/DDP (cisplatin resistant) implanted mouse at the dose of 20 umol/kg; assay type: functional; in short: as §3
P388 [12] = test: Mean survival time of treated animals compared with those of control animals expressed as percentage. T/C was determined against murine leukemia P388 implanted mouse at the dose of 140 umol/kg; assay type: functional
In short: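 BDF1 mice (six per group) inoculated ip with 10^6 P388 leukemia cells on day 0; Pt compounds given ip on days 1, 5 and 9 in 1% Tween-20/saline (1:9), five doses over a 16-fold range including the maximum tolerated dose. Untreated/vehicle negative controls; 5-fluorouracil (50 mg/kg) positive control. Animals observed 30–60 days; %T/C = mean survival time treated vs control.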

Molecule	ID50 (HT-29 [1]) [nM]	ID50 (L1210 [2]) [nM]	ID50 (L1210 [3]) [nM]	ID50 (HT-29 [4]) [nM]	ID50 (L1210 [5]) [nM]	T/C (P388/DDP [6]) [%]	T/C (P388 [7]) [%]	ID50 (L1210 [8]) [nM]	T/C (L1210 [9]) [%]	T/C (P388 [10]) [%]	T/C (P388/DDP [11]) [%]	IC50 (L1210 [2]; read-out: ID50 (the source's name)) [nM]	T/C (P388 [12]) [%]
1-[2-(1-pyridiniumyl)-1,3-di(2,3,5,6-tetrafluorophenyl)tetrahydro-1H-2-imidazolyl]pyridinium (platinumcomplex)	1100	1200	1600	1000	1400	115	206	1000	172				
CISPLATIN		600	1100	700	20300			6700		248	122		
Fc1cc(F)c(F)c(NCCNc2c(F)c(F)cc(F)c2F)c1F												37000	108
